High-throughput results deposited in PubChem BioAssay by several laboratories.
Most compounds without a hit are left out; they make up all but 2.5% or so of the library.
MC4R antagonist: MC4R antagonists of cAMP signaling, primary screen, cell-based, TR-FRET, antagonist arm of biased-ligand search; 360,000 compounds, 0.48% hits; AID 540295, 2011; inhibition, % at 6.5 µM; MC4R-expressing cells, MTII-stimulated cAMP, LANCE TR-FRET;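 active means inhibition above its plate's cutoff, the mean of tested wells on that plate plus 3 SD, cut at about 29% in these data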
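System: U2OS cells stably expressing human melanocortin 4 receptor (MC4R). Reagent: Melanotan II challenge after compound preincubation. Doses: 6.5 µM. Times: 30-min compound, 1-h challenge, 1-h detection, room temperature. Measured by: TR-FRET with Eu-cAMP and labeled anti-cAMP, 671 nm. Replicates: singlicate.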
MC4R barr agon: MC4R agonists recruiting beta-arrestin, primary screen, cell-based, luminescence, agonist arm of biased-ligand search; Melanocortin receptor 4 (Homo sapiens), P32245; U2OS MC4R beta-arrestin complementation; percent of melanotan II response, DMSO zero; activation, % at 8.9 µM; 360,000 compounds, 0.98% hits;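 active means activation above a per-plate cutoff, the mean activation of sample wells on that plate plus 3 SD, cut at about 8% in these data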
NTR1 ag: agonists of human NTR1, primary screen, imaging, U2OS cells, beta-arrestin-GFP, high content; AID 493036, 2011; NTR1-U2OS beta-arrestin-GFP spot imaging, agonist mode; activation, % at 20 µM; 330,000 compounds, 0.17% hits;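 active means activation at or above 40% of the spot to cytoplasm intensity ratio, with at least 20 cells analyzed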
PG9 Ab binder: binders of HIV-1 gp120 antibody PG9, primary screen, biochemical, TR-FRET | 360,000 compounds, 0.43% hits | AID 624416, 2012 | TR-FRET gp120-PG9 antibody binding | inhibition, % at 6.7 µM | HIV-1 gp120 / PG9 antibody interaction; in the data active means inhibition above about 8.5%
Rev-erbA mod: modulators of Rev-erb alpha DNA binding, primary screen, biochemical, FITC-DNA, fluorescence polarization, uHTS; AID 1259318, 2017; activity, % at 10 µM; Nuclear receptor subfamily 1 group D member 1 (Homo sapiens), P20393; Rev-erbα–FITC-DNA binding, 90 min; 370,000 compounds, 0.79% hits;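 active means activity above about 14%, limit read from the data; passing the limit was not always enough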
MC4R barr ag: MC4R beta-arrestin agonists, retest, confirmation, cell-based, luminescence, U2OS; U2OS MC4R beta-arrestin recruitment; scaled DMSO 0%, Melanotan II 100%; activation, % at 8.9 µM; 2,400 compounds, 31% hits; shares compounds with MC4R barr agon;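 active means mean activation across replicates above the hit cutoff set in the earlier primary screen, cut at about 8% in these data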
MOR-DOR barr ag: agonists of MOR-DOR heterodimerization, counter-screen for MC4R biased agonist project, cell-based, luminescence; shares compounds with MC4R barr agon; U2OS PathHunter beta-arrestin, beta-gal luminescence; percent of deltorphin B response, DMSO zero; activation, % at 9.2 µM; 2,400 compounds, 5.8% hits; AID 602194, 2012;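 active means mean activation across replicates exceeds the hit threshold derived in the earlier primary screen, cut at about 18% in these data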
Target sequence (P35372 whole entry, looked up): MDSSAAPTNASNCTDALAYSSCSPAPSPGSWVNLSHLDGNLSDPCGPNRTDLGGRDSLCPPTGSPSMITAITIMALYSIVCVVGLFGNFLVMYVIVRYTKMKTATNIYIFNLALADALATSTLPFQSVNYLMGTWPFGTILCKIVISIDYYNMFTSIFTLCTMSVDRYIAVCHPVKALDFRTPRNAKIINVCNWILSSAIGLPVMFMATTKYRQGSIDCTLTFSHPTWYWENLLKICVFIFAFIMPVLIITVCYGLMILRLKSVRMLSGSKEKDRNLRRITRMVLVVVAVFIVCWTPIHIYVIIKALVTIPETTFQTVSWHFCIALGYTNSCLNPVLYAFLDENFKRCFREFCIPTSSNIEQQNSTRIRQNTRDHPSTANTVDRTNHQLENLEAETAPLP
Target sequence (P41143 whole entry, looked up): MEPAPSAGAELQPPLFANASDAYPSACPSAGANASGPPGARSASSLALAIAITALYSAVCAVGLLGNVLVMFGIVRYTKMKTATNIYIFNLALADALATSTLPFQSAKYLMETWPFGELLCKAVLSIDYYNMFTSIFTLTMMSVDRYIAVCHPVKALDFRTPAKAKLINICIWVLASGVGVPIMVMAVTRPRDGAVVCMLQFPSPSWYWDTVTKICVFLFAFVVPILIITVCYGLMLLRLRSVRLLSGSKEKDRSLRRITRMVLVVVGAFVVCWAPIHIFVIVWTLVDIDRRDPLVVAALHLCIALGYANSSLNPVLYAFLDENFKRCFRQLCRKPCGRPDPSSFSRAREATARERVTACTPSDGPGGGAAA
Large screens that a line does not name were inactive (follow-up assays come after a bar, where shown).

Nc1[nH]c2cc(C(F)(F)F)ccc2c1C(=O)N1CCN(CCc2ccccc2)CC1	none (no result: MC4R antagonist, MC4R barr agon, NTR1 ag, PG9 Ab binder)
CCC(C(=O)OCC(=O)NC(=O)NC(C)(C)C)c1ccccc1 (stereo not drawn)	MC4R barr agon 9.7 | MC4R barr ag inactive | MOR-DOR barr ag inactive
O=C(Nc1ccc2oc(-c3ccncc3)nc2c1)c1ccc2c(c1)OCO2	none
Cc1ccc(C)c(NS(=O)(=O)c2ccc(-n3cccn3)cc2)c1	none (no result: NTR1 ag)
COc1ccc(-n2c(SCC(=O)Nc3ccc4cn[nH]c4c3)nnc2-c2ccccc2)cc1	none (no result: MC4R antagonist, MC4R barr agon, NTR1 ag, PG9 Ab binder)
COc1ccc(NC(=O)c2cc(-c3cccnc3)nc3c(C)c(C)ccc23)c(OC)c1	none
COc1ccc(C2CC(c3ccc(Cl)cc3Cl)n3nc(N)nc3N2)cc1 (stereo not drawn)	MC4R barr agon 15 | MC4R barr ag 13 | MOR-DOR barr ag inactive
C=CCn1c(Cc2cccs2)nnc1SCC(=O)Nc1ccc(C)cc1	none (no result: MC4R antagonist, MC4R barr agon, NTR1 ag, PG9 Ab binder)
Cc1ccc(-n2nc3c4c(cccc4c2=O)-c2ccccc2-3)cc1	MC4R barr agon 21 | MC4R barr ag 10 | MOR-DOR barr ag inactive
COc1ccc(-c2nnn(CC(=O)N(Cc3ccc(F)cc3)C(C(=O)NC3CCCC3)c3ccc(F)cc3)n2)cc1 (stereo not drawn)	MC4R barr agon 9.7 | MC4R barr ag inactive | MOR-DOR barr ag inactive
N#C/C(=C\c1ccc([N+](=O)[O-])o1)C(=O)Nc1ccc(F)cc1	MC4R barr agon 12 | MC4R barr ag 14 | MOR-DOR barr ag inactive
COc1ccc(C2CC(c3ccc(Cl)cc3Cl)Nc3nc(N)nn32)cc1 (stereo not drawn)	none
O=C(CCn1c(=S)oc2ccccc21)Nc1cccc(F)c1	none
FC(F)(F)c1cccnc1Oc1ccc(C2=NCCS2)cc1	MC4R barr agon 41.8 | MC4R barr ag 24.2 | MOR-DOR barr ag inactive
COCCN1CCCc2nc(-c3ccc(Br)cc3)ccc21	none (no result: MC4R antagonist, MC4R barr agon, NTR1 ag)
Cc1cccc(NC(=O)Nc2ccc(C)cc2Br)c1	MC4R barr agon 12 | MC4R barr ag inactive | MOR-DOR barr ag inactive
O=C(Nc1ccc(OC(F)(F)C(F)F)c(NC(=O)c2ccc(F)cc2)c1)c1ccc(F)cc1	MC4R barr agon 12 | MC4R barr ag inactive | MOR-DOR barr ag inactive
N=c1n(CCN2CCCCC2)c2ccccc2n1CC(=O)c1cccc([N+](=O)[O-])c1	MC4R barr agon 11.2 | MC4R barr ag inactive
COC(=O)C(C[N+](=O)[O-])C1=C(O)CC(C)(C)CC1=O (stereo not drawn)	none (no result: MC4R antagonist, MC4R barr agon, NTR1 ag, PG9 Ab binder)
C=CCN1[C@H](Cc2ccccc2)COc2cc(N3CCSCC3)ccc2S1(=O)=O	none (no result: MC4R antagonist, MC4R barr agon, NTR1 ag, PG9 Ab binder)
Cc1nn(-c2ccccc2)c(N2CCCC2)c1/C=N/NC(=S)Nc1ccccc1F	MC4R barr agon 14 | MC4R barr ag inactive | MOR-DOR barr ag inactive
CCOC(=O)CSc1nc2cc3c(cc2cc1C)OCO3	none
CCC12CCCN3CCC4(C(=C(C(=O)OC)C1)Nc1ccccc14)C32 (stereo not drawn)	MC4R barr agon 10 (no result: NTR1 ag) | MC4R barr ag inactive | MOR-DOR barr ag inactive
C[C@@H]1C[C@H](O)CCCCCC(=O)Cc2cc(O)cc(O)c2C(=O)O1	none (no result: MC4R antagonist, MC4R barr agon, NTR1 ag, PG9 Ab binder)
CC(C)c1nnc(NC(=O)c2ccc3c(c2)OCO3)s1	none
COc1ccc(NC(=O)CSc2ccc(-c3sc(C)nc3C)nn2)cc1OC	none
CC(=O)n1cc(CO)c2ccccc21	none
O=C(c1ccc(COc2ccccc2Br)o1)N1N=C(C(F)F)CC1(O)C(F)F (stereo not drawn)	MC4R barr agon 15 | MC4R barr ag inactive | MOR-DOR barr ag inactive
CCOc1ccc(-c2nnc(-c3ccc(OC)cc3)o2)cc1	MC4R barr agon 31 | MC4R barr ag inactive | MOR-DOR barr ag inactive
Cc1ccc(/C=C2\SC(=S)N(CCC(=O)NNS(=O)(=O)c3ccccc3)C2=O)cc1	MC4R barr agon 47 (no result: PG9 Ab binder) | MC4R barr ag inactive | MOR-DOR barr ag inactive
Cc1ccc(NC(=O)Cn2nc(-c3ccccc3)nc2-c2ccccc2)c(C)c1	MC4R barr agon 17 | MC4R barr ag inactive | MOR-DOR barr ag inactive
Cc1nn(-c2ccccc2)c2sc(C(=O)NCCc3ccc(Cl)cc3)cc12	none (no result: MC4R antagonist, MC4R barr agon, NTR1 ag, PG9 Ab binder)
Cc1ccc(-c2nnc(-c3ccc4ccccc4c3)o2)cc1	MC4R barr agon 10 (no result: NTR1 ag) | MC4R barr ag inactive | MOR-DOR barr ag inactive
O=C(NCc1ccc2c(c1)OCO2)Nc1ccc2ccccc2c1	MC4R barr agon 11 | MC4R barr ag inactive | MOR-DOR barr ag inactive
COCC(=O)Nc1sc2c(c1C(=O)OC)CCCC2	none
CCn1c2ccccc2c2cc(NC(=O)COC(=O)c3ccc(F)cc3F)ccc21	none (no result: MC4R antagonist, MC4R barr agon, NTR1 ag, PG9 Ab binder)
O=C(NCCc1ccc(Cl)cc1)c1cc(-c2ccccn2)nc2ccccc12	MC4R barr agon 11 | MC4R barr ag inactive | MOR-DOR barr ag inactive
CSc1nc2nc3c(cn2n1)C(=O)CC(c1ccccc1)C3 (stereo not drawn)	none
Cc1nnnn1/C(=C\c1ccccc1)C(=O)OCC(=O)Nc1ccc(Cl)cc1F	MC4R barr agon 37 | MC4R barr ag 24 | MOR-DOR barr ag inactive
CCc1nc(NCC2CC2)c2nnn(Cc3ccccc3)c2n1	MC4R barr agon 12 (no result: NTR1 ag) | MC4R barr ag inactive | MOR-DOR barr ag inactive
Cc1ccc(OCC(=O)NC(=S)Nc2cccc(NC(=O)c3ccccc3Cl)c2)cc1	MC4R barr agon 15 | MC4R barr ag inactive | MOR-DOR barr ag inactive
COc1ccccc1Nc1nnc(SCC(=O)NC(=O)Nc2ccc3c(c2)OCCO3)s1	MC4R barr agon 17 | MC4R barr ag inactive | MOR-DOR barr ag inactive
O=S(=O)(Nc1ccc(-n2cccc2)cc1)c1ccc(Cl)cc1Cl	MC4R barr agon 11 | MC4R barr ag inactive | MOR-DOR barr ag inactive
